The source made the active and inactive calls. No cut-off for these calls is given here.
What was measured:
[1] = test system: Human immunodeficiency virus 1; assay: Antiviral activity against HIV1 infected in human A3.01 cells assessed as inhibition of viral replication at 1.5 ug/ml; format: functional
Outline: (§1)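 A3.01 T lymphocytes were infected with HIV-1 LAV in the presence of compound at a single concentration, 1.5 or 0.5 μg/mL, chosen from the A3.01 cytotoxicity data. Supernatant virus was measured by reverse transcriptase assay, and inhibition was scored on the peak day of virus production. Controls were DMSO at a matching concentration, AZT at 10 and 20 μM, untreated infected cells and mock cells.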

[2] = test system: Human immunodeficiency virus 1; assay: Antiviral activity against HIV1 infected in human A3.01 cells assessed as inhibition of viral replication; format: functional, organism-based
Outline: (§2)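 A3.01 T cells were infected with HIV-1 LAV in the presence of decreasing compound concentrations, lowered until viral replication reappeared. Virus in culture supernatants was measured by reverse transcriptase assay 9 days post-infection, the peak day for the untreated control. Replication was expressed as % of the untreated (concentration 0) control. Results are the mean and standard deviation of duplicate determinations, and IC50 was read from the dose–response curves.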

[3] = Therapeutic index, ratio of CC50 for human A3.01 cells to IC50 for HIV1 infected in human A3.01 cells; format: cell-based; details: A3.01 cells (uninfected for CC50; HIV1-infected for IC50)
Outline: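 The index was calculated from A3.01 cytotoxicity data together with the IC50 for HIV-1 LAV replication in A3.01 cells. Replication was measured by supernatant reverse transcriptase assay 9 days post-infection on dose–response curves run in duplicate.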

[4] = test system: Human immunodeficiency virus 1; assay: Antiviral activity against HIV1 infected in human A3.01 cells assessed as inhibition of viral replication at 0.5 ug/ml; format: functional; outline: as §1
[5] = test system: Human immunodeficiency virus 1; assay: Antiviral activity against HIV1 infected in human A3.01 cells assessed as complete inhibition of viral replication at 1.50 uM; format: functional, organism-based; outline: as §2
[6] = test system: Human immunodeficiency virus 1; assay: Antiviral activity against HIV1 infected in human A3.01 cells assessed as complete inhibition of viral replication at 2.20 uM; format: functional, organism-based; outline: as §2
[7] = test system: Human immunodeficiency virus 1; assay: Antiviral activity against HIV1 infected in human A3.01 cells assessed as complete inhibition of viral replication at 20 uM; format: functional, organism-based
Outline: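 Human A3.01 T-lymphocytes infected with HIV-1 LAV strain while exposed to compound. Virus levels in culture supernatants measured by reverse transcriptase assay. Inhibition read on peak day of virus production, 9 days post-infection in the untreated control. Compared against untreated infected cells, DMSO vehicle at matching concentration, and uninfected mock cells.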

Row | Structure (SMILES) | inhibition at 1.5 µg/mL [1] | IC50 [2] | selectivity ratio [3] | inhibition at 0.5 µg/mL [4] | inhibition [5] | inhibition [6] | inhibition [7]
1 | O=C1C=C[C@H]2c3c(ccc(O)c31)-c1ccc(O)c3c1[C@H]2[C@H]1O[C@H]1C3=O | 33% | – | – | – | – | – | –
2 | O=C1CC[C@]2(O)c3c(ccc(O)c31)-c1ccc(O)c3c1[C@H]2[C@H]1O[C@H]1C3=O | – | 210 nM | 6.5 | 97% | – | – | –
3 | O=C1c2c(O)ccc3c2[C@H](c2ccc(O)c4c2[C@H]3[C@H]2O[C@H]2C4=O)[C@H]2O[C@@H]12 | 97% | 290 nM | 15 | – | Active | – | –
4 | O=C1C[C@H](O)[C@@H]2c3c(ccc(O)c31)-c1ccc(O)c3c1[C@@]2(O)CCC3=O [ALTERTOXIN I] | 97% | 1420 nM | 3 | – | – | Active | –
5 | Cc1cn([C@H]2C[C@H](N=[N+]=[N-])[C@@H](CO)O2)c(=O)[nH]c1=O | – | – | – | – | – | – | Active
6 | O=C1C[C@@H](O)[C@H]2c3c(ccc(O)c31)-c1ccc(O)c3c1[C@H]2[C@H]1O[C@H]1C3=O | 97% | 90 nM | 50 | – | – | – | –

— ChEMBL document CHEMBL3351926, “Altertoxins with potent anti-HIV activity from Alternaria tenuissima QUE1Se, a fungal endophyte of Quercus emoryi” (Bioorg Med Chem, 2014)
